Assay outcomes deposited in PubChem BioAssay by Broad Institute.
Ecoli rRNA inh – reduced GFP signal of wild-type E. coli, primary screen, bacterial rRNA inhibitor project, GFP/RFP fluorescence, OD600, single point | E. coli WT GFP vs humanized-ribosome RFP mutants, 24 h; active compounds read low; DMSO median 0, no signal -100 | GFP signal change (wild-type ribosome), % (test concentration not listed) | 350,000 tested, 1.6% active | AID 720706, 2013;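 active = significant combined selectivity score with lowered wild-type GFP, culture density cut under 30%, mutant RFP and density less affected; inactive = any of these conditions unmet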
PglD DTNB – C. jejuni PglD acetyltransferase inhibitors, primary screen, biochemical, DTNB colorimetric, single point. UDP-N-acetylbacillosamine N-acetyltransferase PglD (Campylobacter jejuni). inhibition, % at 12.5 µM. 360,000 tested, 0.098% active. purified PglD enzyme, DTNB colorimetric CoA detection; in the data active = inhibition above about 16%, passing the limit was not always enough
RAD54 branch – inhibitors of human RAD54 branch migration, primary screen, biochemical, fluorescence, single point; RAD54 Holliday junction branch migration, FAM/BHQ fluorescence; inhibition, % at 10.4 µM; 360,000 tested, 0.14% active;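 active = mean normalized replicate activity at least 40 and at least half of replicates scoring 40 or more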;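 note: 0% = median of neutral control wells and 100% = median of positive control wells; inhibitors cause a drop in the FAM fluorescence signal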
E-selectin induc – E-selectin induction in HUVECs, primary screen, imaging, HUVEC, immunofluorescence imaging, single point; P16581; normalized: neutral wells 0, TNF-alpha wells 100; activation, % at 7.58 µM; 260,000 tested, 0.37% active; AID 686992, 2013;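 active = mean E-selectin-positive cell signal at least 10% of the positive control, reached in at least 60% of replicates, without over 20% cell loss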
Target sequence (P16581 whole entry, looked up): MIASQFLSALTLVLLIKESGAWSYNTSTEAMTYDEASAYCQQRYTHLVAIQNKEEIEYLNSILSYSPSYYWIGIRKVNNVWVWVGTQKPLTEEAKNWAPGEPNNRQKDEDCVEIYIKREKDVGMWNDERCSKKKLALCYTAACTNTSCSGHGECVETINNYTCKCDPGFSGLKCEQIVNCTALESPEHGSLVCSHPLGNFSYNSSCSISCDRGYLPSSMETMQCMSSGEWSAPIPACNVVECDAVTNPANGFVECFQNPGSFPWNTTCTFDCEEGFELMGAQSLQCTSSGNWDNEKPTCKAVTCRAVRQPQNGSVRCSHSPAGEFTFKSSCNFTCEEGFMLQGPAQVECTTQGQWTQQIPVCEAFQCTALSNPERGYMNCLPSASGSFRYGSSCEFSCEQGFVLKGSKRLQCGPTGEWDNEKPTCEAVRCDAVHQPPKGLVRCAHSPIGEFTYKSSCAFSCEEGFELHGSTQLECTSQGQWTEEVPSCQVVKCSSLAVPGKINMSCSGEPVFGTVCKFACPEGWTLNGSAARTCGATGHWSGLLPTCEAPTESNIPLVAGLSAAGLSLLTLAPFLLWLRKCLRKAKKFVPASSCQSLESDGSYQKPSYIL
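Read-out: % PE-positive cells | Test system: HUVEC | Doses: One compound dose added by pin transfer | Buffer or medium: EGM-2 over gelatin coat | Signal: Immunofluorescence imaging | Benchmarks: TNF-alpha, DMSO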
XiGFP reactiv – activators of inactive X chromosome reactivation, primary screen, imaging, XiGFP fibroblasts, GFP high-content imaging, set 2; 360,000 tested, 0.055% active; XiGFP mouse fibroblasts, % GFP-positive cells imaging, 3 d; cells co-treated with 5-aza-dC sensitizer; scaled so ellipticine positive control = 100%; activation, % at 7.58 µM; AID 743238, 2013;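 active = mean normalized replicate activation at least 10% and every replicate at or above 10%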;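 note: 0% = median of on-plate neutral control wells and 100% = ellipticine 6 µM median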
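System: XiGFP fibroblasts, SV40-immortalized. Medium: DMEM plus 5-aza-dC sensitizer. Doses: single point. Timing: 3 d treatment, 15 min room-temperature fixation. Control set: ellipticine 6 µM.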
RAD52 inh – RAD52 DNA annealing inhibitors, primary screen, biochemical, FRET, single point, set 2; DNA repair protein RAD52 homolog (Homo sapiens), P43351; inhibition, % at 18.7 µM; recombinant RAD52 DNA annealing, FRET fluorescence; 360,000 tested, 0.46% active; AID 651710, 2012;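 active = every replicate showing at least 50% inhibition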
* hit, by the source's call; . = no result shown; ! = not active in a repeat. Hits are enriched below; roughly 2% of the tested compounds scored in any of these assays.

SMILES	Ecoli rRNA inh	PglD DTNB	RAD54 branch	E-selectin induc	XiGFP reactiv	RAD52 inh
[N-]=[N+]=NCc1ccccc1C[C@]1(C(N)=O)N=C(c2ccc(OCCCO)cc2)O[C@H]1c1ccccc1	.	0	1	.	.	16
CC(C)Oc1cccc(C(=O)C2CCCN(C(=O)c3cc(C(F)(F)F)[nH]n3)C2)c1 (stereo unspecified)	-29*	1	-2	.	0	-8
CC(=O)N1[C@@H]2c3cccc(=O)n3C[C@H]1[C@H](CO)[C@H]2C(=O)NCC1CCCCC1	2	-1	14	0	0	63*
COc1cccc(/C=N/NC(=O)c2cc(-c3cccn3C)n[nH]2)c1O	-36*	.	.	3	0	-22
O=S(=O)(Nc1nccs1)c1ccc(NCc2cc(Br)cc(Br)c2O)cc1	-47*	-7	-14	.	0	-18
O=S1OC(c2ccccc2)c2cc(Cl)ccc21 (stereo unspecified)	-15*	8	2	0	0	-8
Cc1nc(C)n(C(Oc2ccc(Cl)cc2Cl)C(=O)C(C)(C)C)n1 (stereo unspecified)	-18*	-2	-6	2	0	1
Cc1ccc2c(C)c(C(=O)NCCc3ccco3)oc2c1C	-26*	-1	8	0	0	-29
C/C(=N\O)c1cccc(Br)c1	-25*	.	.	0	0	-5
CN(C)CC#Cc1ccc([C@H]2[C@@H](CO)N3CCCCN(C(=O)CN(C)C)C[C@H]23)cc1	2	1	13	1	1	87*
O=C(O)CSc1nnnn1-c1ccccc1	.	-16	6	.	.	.
OCC1(Cc2ccccc2)CCCN(Cc2cn[nH]c2-c2ccccc2)C1 (stereo unspecified)	3	.	.	.	0	2
Cn1cnc(S(=O)(=O)N[C@@H]2CC[C@H](CC(=O)NCC3CC3)O[C@H]2CO)c1	2	3	2	0	1	-5
O=C(c1cccc2ccccc12)N1CCN(Cc2ccccc2F)CC1	-4	-9	4	.	0	-8
O=C(C[C@H]1CC[C@H]2[C@@H](COC[C@H](O)CN2C(=O)c2cccnc2)O1)Nc1ccc(-c2ccccc2)cc1	-2	-3	3	1	0	.
CCOC(=O)Cc1csc(NC(=O)CCSc2ccccc2)n1	-21*	0	2	0	0	4
CCOC(=O)c1ccc2ncc(C(=O)OCC)c(Nc3ccc(N4CCOCC4)cc3)c2c1	-11	.	.	0	0	-3
O=C(CSc1nnnn1-c1ccccc1)CSc1nnnn1-c1ccccc1	-28*	5	-4	.	.	-52
COc1ccc(NC(=O)N(C)C[C@@H]2Oc3ccc(NC(=O)Cc4ccccc4)cc3CC(=O)N([C@H](C)CO)C[C@H]2C)cc1	2	-1	7	336*	0	-5
COc1ccc(/C=C2\Sc3ccc(C(=O)NC4CC4)cc3N(C)C2=O)cc1OC	-21	1	16	.	0	-14
CCN1CCN(c2ccc(S(=O)(=O)N3CCCCC3)cc2NC(=O)/C=C/c2ccc(F)cc2)CC1	-2	-2	-8	.	0	5
C[C@@H]1CN([C@H](C)CO)C(=O)c2cc(N(C)C)ccc2O[C@H]1CN(C)S(=O)(=O)c1cn(C)cn1	1	2	1	63*	0	-11
CCN(C[C@@H]1[C@@H](c2ccc(C3=CCCC3)cc2)[C@@H](CO)N1C(C)=O)C(C)=O	1	0	-2	0	0	.
COc1ccc(NC(=O)N(C)C[C@H]2Oc3ccc(NC(=O)c4ccncc4)cc3CC(=O)N([C@H](C)CO)C[C@@H]2C)cc1	2	1	-6	41*	0	0
Cc1noc(C)c1S(=O)(=O)Nc1ccc2c(c1)CC(=O)N([C@H](C)CO)C[C@@H](C)[C@H](CN(C)C(=O)Nc1cccc3ccccc13)O2	0	1	9	32*	0	3
SMILES	Ecoli rRNA inh	PglD DTNB	RAD54 branch	E-selectin induc	XiGFP reactiv	RAD52 inh
O=C(Nc1ccc2nc3n(c(=O)c2c1)CCCCC3)c1c(F)ccc([N+](=O)[O-])c1F	-22*	-3	-7	.	0	-13
O=C(C[C@H]1CC[C@H]2[C@@H](COC[C@@H](O)CN2C(=O)Nc2cc(Cl)cc(Cl)c2)O1)NCC1CCCCC1	-12	4	-6	0	0	17
COc1ccccc1Cc1c(-c2ccc(OC)c(OC)c2)nc2ccc(Br)cn12	-4	-6	0	.	0	-2
C[C@H]1CN([C@@H](C)CO)C(=O)c2cc(NS(=O)(=O)c3cn(C)cn3)ccc2O[C@H]1CN(C)Cc1ccncc1	0	8	-13	-5	-1	-12
NCCCC[C@H]1CN=C(N)N1CCc1cccc2ccccc12	15	0	32	.	0	28
Cc1ccc(NC(=O)c2ccc3c(=O)n4c(nc3c2)CCCCC4)nc1	-13	-6	7	0	0	-7
C[C@@H]1CCCCO[C@@H](CN(C)Cc2ccncc2)[C@H](C)CN([C@@H](C)CO)C(=O)c2cc(NS(=O)(=O)c3cccs3)ccc2O1	-1	1	-3	0	0	-2
O=C(O)CCN1C(=O)/C(=C\c2cccc(OCC(=O)Nc3ccc(Cl)cc3)c2)SC1=S	-30*	-12	5	.	0	-26
Cn1c(SCCOc2ccccc2F)nc2ccccc2c1=O	-28*	.	.	-1	0	-15
COCCNC(=O)C[C@H]1C[C@H]2c3cc(NC(=O)c4ccc5c(c4)OCO5)ccc3O[C@H]2[C@H](CO)O1	-2	-2	-10	0	0	9
Cc1ccccc1-c1ccc([C@@H]2[C@H](CO)N3CCCCN(CC4CCOCC4)C[C@@H]23)cc1	5	4	1	0	0	27
COc1cc(/C=C/c2cc(C(=O)O)c3ccccc3n2)ccc1OC(F)F	-26*	.	.	0	0	-17
COc1ccc(N=Nc2cc(C)c(O)c(CN3CCCCC3)c2)cc1	-27*	-8	-5	1	0	-5
